{"data": "Measured values collected from several papers", "target": "Phosphatidylinositol 4-phosphate 5-kinase type-1 alpha (PIP5K1A, Homo sapiens, UniProt Q99755)", "note": "Protocols differ between the studies behind these lines."}
{"Compound": "COCCOc1nc(-c2ccc(Cl)nc2)nc2c1CN(C(=O)c1ncn3ccccc13)CC2", "test": "cell-free assay, competition with immobilised ligand", "setting": "0.1 µM", "measurement": "remaining binding", "result": "100%"}
{"Compound": "Cc1ccc(C(=O)Nc2ccc(CN3CCN(C)CC3)c(C(F)(F)F)c2)cc1C#Cc1cnc2cccnn12", "test": "enzyme activity, inhibitor", "setting": "23.5 nM", "measurement": "remaining activity", "result": "79%"}
{"Compound": "O=C(CSc1nc2nccnc2c(=O)n1CCc1ccccc1)Nc1nccs1", "test": "enzyme activity, inhibitor", "setting": "10 µM", "measurement": "inhibition", "result": "-2%"}
{"Compound": "Cc1cnc(NC2CCOCC2)nc1-n1cnc(C(=O)NC(CN)c2cc(F)cc(Cl)c2)c1 (centres unmarked)", "test": "enzyme activity, inhibitor, radiometric", "setting": "1 µM", "measurement": "remaining activity", "result": "100%"}
{"Compound": "Cc1ccc(NC(=O)c2ccc(C)c(C(F)(F)F)c2)cc1C#Cc1nn(C2CCC(O)CC2)c2ncnc(N)c12 (centres unmarked)", "test": "cell-free assay, inhibitor", "setting": "10 µM", "measurement": "remaining signal", "result": "102%"}
{"Compound": "Nc1ncnc2occ(-c3ccc(NC(=O)Nc4cc(C(F)(F)F)ccc4F)cc3)c12", "test": "enzyme activity, inhibitor", "setting": "20 µM", "measurement": "remaining activity", "result": "60%"}
{"Compound": "COc1cc(Cl)c(C(=O)N[C@@H](CN[C@H]2CC[C@@H](N)CC2)Cc2ccc(C#N)cc2)cc1-c1ccc(CN[C@H](C)c2ccc(C)cc2)o1", "test": "enzyme activity, inhibitor", "setting": "1 µM", "measurement": "remaining activity", "result": "106%"}
{"Compound": "CN1CC(Oc2cnc(C#N)cc2-c2ccn3nc(NC(=O)C4CC4)cc3c2)C1", "test": "enzyme activity, inhibitor", "setting": "1 µM", "measurement": "inhibition", "result": "0%"}
{"Compound": "CCOCCn1cc(C(=O)Nc2ccc(-n3nc(-c4cccnc4)cc3C(F)(F)F)cn2)ccc1=O", "test": "cell-free assay, competition with immobilised ligand", "setting": "1 µM", "measurement": "remaining binding", "result": "100%"}
{"Compound": "CS(=O)(=O)Nc1cccc(-c2csc(NC(=O)CSc3nc4nccnc4c(=O)n3CCc3ccccc3)n2)c1", "test": "enzyme activity, inhibitor", "setting": "10 µM", "measurement": "inhibition", "result": "-1%"}
{"Compound": "Cc1cc(NC(=O)c2cccc3cc(-c4cccc5[nH]nc(N)c45)ccc23)ccc1F", "test": "enzyme activity, inhibitor", "setting": "0.1 µM", "measurement": "activity vs control", "result": "96%"}
